From the EternaBench riboswitch data

Test system: MS2 coat protein
Assay: apparent Kd, MS2 coat protein; higher = weaker binding; RNA-MaP array
How it was run: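 Incubations were done at room temperature with fluorescently labeled MS2 coat protein at 1.5 nM to 3 μM and designed RNAs transcribed on an Illumina sequencing chip from sequenced DNA templates, with or without input ligand. Apparent Kd is the median of binding curves fitted for each cluster. Designs with fewer than 10 measured clusters were excluded.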

[1] = designed as: ON switch for flavin mononucleotide, no ligand
[2] = ligand present: flavin mononucleotide, designed as: ON switch for flavin mononucleotide
[3] = designed as: OFF switch for flavin mononucleotide, no ligand
[4] = ligand present: flavin mononucleotide, designed as: OFF switch for flavin mononucleotide
[5] = designed as: ON switch for theophylline, no ligand
[6] = ligand present: theophylline, designed as: ON switch for theophylline

With “ACAUGAGGAUCACCCAUGUGCCUCGAUAGGUAACUGAGACCCAGAAGGCCAGCGCGUUGCGCCUUGGAGGAUAUGGCAAACAAG” the “apparent Kd” value [1] was 34.5 nM and the “apparent Kd” value [2] was 19.7 nM.

In the case of “ACCGGAAAAGGAUAUCGAAUUAGCAACAUGAGGAUCACCCAUGUCUGUCGCUCGUGUAUUCGAGAAGGUUUCGCCC”, the “apparent Kd” value [3] is reported as 4.96 nM and the “apparent Kd” value [4] is reported as 5.34 nM.

In the case of “ACGAAUCCCGUUCCGUGAGGACAUGAGGAUCACCCAUGUUGCAGAAGGGCCGAGCGGAUGGCGAGGCAGGAUAUGCCACAGAUC”, the “apparent Kd” value [3] is reported as 27.6 nM and the “apparent Kd” value [4] is reported as 105 nM.

With “ACGUAGGGCUAGAAGGCUCUAACAAGGUGCCCAUAAAAUAACAUGAGGAUCACCCAUGUUAGUAGAGAGGAUAUAGACUCAUGU” the “apparent Kd” value [3] was 18.4 nM and the “apparent Kd” value [4] was 19.3 nM.

“ACUAGUAGGCAAGGAUAUGGCCUCAUAAGAUAGCCAGAAGGUGCUACGGACAUGAGGAUCACCCAUGUGCAGCUCGUACGGUGG” was tested, and the “apparent Kd” value [1] was 367 nM and the “apparent Kd” value [2] was 155 nM.

“AGAUAAUCUUGGGAUUUCGUACAUGAGGAUCACCCAUGUCCAGAGGAUAUGCAUAGACAGGCAUCGCAGAAGGCUGGUGAACAG” was tested, and the “apparent Kd” value [1] was 35.4 nM and the “apparent Kd” value [2] was 27.6 nM.

In the case of “AGAUCCGGCGUGAGGAUAUAGCAAGCAACUAACGACUAGAAGGCACAUGAGGAUCACCCAUGUCUGUUACACUA”, the “apparent Kd” value [3] is reported as 12.1 nM and the “apparent Kd” value [4] is reported as 36.7 nM.

For “AGCAUGGUUGGAGGAUAUUCCGCCGUAGUGCUGAAUCCCGGACAUGAGGAUCACCCAUGUGAGCGGAAGAAGGCCAAGUUGUCC”, the “apparent Kd” value [3] was 15.5 nM and the “apparent Kd” value [4] was 63.2 nM.

For “AGCCCUCAAUCAGGAUAUGUGUGCAUCUAUUGACUUCUAACUAGACAUGAGGAUCACCCAUGUGAACAGAAGGGAUUGUAAUCA”, the “apparent Kd” value [3] was 19.9 nM and the “apparent Kd” value [4] was 19.6 nM.

With “AGUGGGUGUUAUGAUACCAGCGUAAUACACAACAUGAGGAUCACCCAUGUGGAGCCUCGCCGCCCUUGGCAGCAUUGGGCCCGCA” the “apparent Kd” value [5] was 212 nM and the “apparent Kd” value [6] was 344 nM.

For “AGUUAGCCUGAUGAGGAUAUACACGCCCGGACAUGAGGAUCACCCAUGUUAACAAGUUAGCUAUUGUAGAAGGCAUCGAGGUGAUG”, the “apparent Kd” value [1] was 44.8 nM and the “apparent Kd” value [2] was 33.5 nM.

“AUAAAAGCCACAUGAGGAUCACCCAUGUAGCAGGAAGCCAGCAAGGAUAUCGCAACAGGAGGGAUCGAGAAGGAGCGUAACUAA” was tested, and the “apparent Kd” value [1] was 23.7 nM and the “apparent Kd” value [2] was 18.2 nM.

For “AUAUAGGUAGGAUAUACAAUGAAUGGGCACCGUAAAACCAUACAUGAGGAUCACCCAUGUAGAAGGACCGGAAG”, the “apparent Kd” value [3] was 7.86 nM and the “apparent Kd” value [4] was 12.5 nM.

“AUAUGCGAUUGAGGAUAUAGGGAGAGGCUAACUCUAGAAGGCAAUGUAUGGAAUAGCUUACACAUGAGGAUCACCCAUGUUGCU” was tested, and the “apparent Kd” value [1] was 9.73 nM and the “apparent Kd” value [2] was 7.27 nM.

In the case of “AUAUUUUCAGGAUAUCAACUUCACUACAUGAGGAUCACCCAUGUCCUCUAUUGUUUACUGUGAGAAGGGAAAGAGA”, the “apparent Kd” value [3] is reported as 1010 nM and the “apparent Kd” value [4] is reported as 507 nM.

With “AUCUAACAUGAGGAUCACCCAUGUCAGGAUAUUGCAGCCGUAGUAGGUCUAGUUUGUGCAAGAAGGGACAUCUC” the “apparent Kd” value [3] was 9.55 nM and the “apparent Kd” value [4] was 22.5 nM.

With “AUGCAACAUGAGGAUCACCCAUGUGGUGAUACCAGUCGACAAGUAGACCCUUGGCAGCACAGCCGAUAUCGAGAGAGAUUUUUGG” the “apparent Kd” value [5] was 487 nM and the “apparent Kd” value [6] was 650 nM.

With “AUGCAUCUAGGAUAUGCGGUGAUUUACAUGAGGAUCACCCAUGUAGACCACCGGUCUAGAGCAGAAGGAGAUGUGG” the “apparent Kd” value [3] was 5.17 nM and the “apparent Kd” value [4] was 5.54 nM.

With “CACGAUCGAGAAGAGUGCAACAUGAGGAUCACCCAUGUAUUCAGAAGGGCCACGACCUUAGUAGGGCAGGAUAUGAUACGAUAC” the “apparent Kd” value [1] was 26.2 nM and the “apparent Kd” value [2] was 19.9 nM.

For “CACUACUCCCAAGGAUAUUACGCUACAAAUCUUACUAACAUGAGGAUCACCCAUGUUCGGAACGGAAAGAAGGUGGGCUUAUAC”, the “apparent Kd” value [1] was 9.38 nM and the “apparent Kd” value [2] was 8.22 nM.

“CAGGCUUUCAAGAAGGACCUGGUAACAUCAGUGGUAGGAUAUUGGUUAAGCUUGGCUUGACAUGAGGAUCACCCAUGUGGCGUA” was tested, and the “apparent Kd” value [1] was 47.4 nM and the “apparent Kd” value [2] was 11.4 nM.

For “CCAACAACGGAGAAGGCGUGACUGGUUUCACAGACAGUGUGGCACAUGAGGAUCACCCAUGUGAACGAGGAUAUCCGUGUGCGA”, the “apparent Kd” value [1] was 11.6 nM and the “apparent Kd” value [2] was 7.4 nM.

In the case of “CCCAAAGACACAUGAGGAUCACCCAUGUUCCGCAAACAAUUGGAGGAUAUGAAGGAACGCAGCAAACAGAAGGCCAUAAAUAGC”, the “apparent Kd” value [1] is reported as 16.8 nM and the “apparent Kd” value [2] is reported as 9.67 nM.

For “CCGAACAUGAGGAUCACCCAUGUAUCCGAGCGAGGACCGGUACGGCCGCCACUCGAACUGCACCGGAAAAGGGAAACACCGAUCC”, the “apparent Kd” value (designed as: ON switch for tryptophan, no ligand) was 56.2 nM and the “apparent Kd” value (ligand present: tryptophan, designed as: ON switch for tryptophan) was 61.8 nM.

In the case of “CCGAAUCAAACUGAUAGUCUACAUGAGGAUCACCCAUGUGAAAAGGAUAUCUUUUGAACUGACGAAGAGAAGGUUUUAGAGGGU”, the “apparent Kd” value [3] is reported as 7.77 nM and the “apparent Kd” value [4] is reported as 8 nM.

For “CCGCCACUACAUGAGGAUCACCCAUGUGAACCGUAGAACAUGAGAAGGUGCCUAAAGCUCGAGGGCAAGGAUAUCAACCGCCGC”, the “apparent Kd” value [1] was 125 nM and the “apparent Kd” value [2] was 97.5 nM.

For “CCUCACGAAAUCGAUGAAAGCAUGUGGCACCGAGGACCGGUACGGCCGCCACUCGCAUCCACACAUGAGGAUCACCCAUGUAAGA”, the “apparent Kd” value (designed as: OFF switch for tryptophan, no ligand) was 39.3 nM and the “apparent Kd” value (ligand present: tryptophan, designed as: OFF switch for tryptophan) was 51.6 nM.

In the case of “CCUUUACAUGAGGAUCACCCAUGUGAAAUGGAUUGCGUAAAUAGAAGGCAUCAGAUCGUACAUGAUGAGGAUAUAUUAUCGAGU”, the “apparent Kd” value [1] is reported as 15.3 nM and the “apparent Kd” value [2] is reported as 7.44 nM.

With “CGAUAUGAGGUCGAUACCAGCAGCUUCAAGCACAUGAGGAUCACCCAUGUCCAUUUUACUUGCCCUUGGCAGCGACUUUGGAAAC” the “apparent Kd” value [5] was 39.4 nM and the “apparent Kd” value [6] was 13.8 nM.

In the case of “CGCAGACAUGAGGAUCACCCAUGUACCAUGAACAGGAAUACAAGAAGGGCAAACUUUAGAUUGAUGCAGGAUAUUGUCACGAGA”, the “apparent Kd” value [1] is reported as 25.8 nM and the “apparent Kd” value [2] is reported as 14 nM.

With “CGCCUAGGGUAUCAGGAUAUGACGGGCAUAACAUGAGGAUCACCCAUGUAAGAGUAGUACAGUUGUCAGAAGGGAUGAUCUAGAAU” the “apparent Kd” value [1] was 162 nM and the “apparent Kd” value [2] was 25.5 nM.

With “CGCGUGUUCGAGGAUAUGGAACUGAUAUUAGACCCAGAAGGCGAGACAUGAGGAUCACCCAUGUGAGGACUAAC” the “apparent Kd” value [3] was 18.6 nM and the “apparent Kd” value [4] was 53.8 nM.

With “CGGUUACAUGAGGAUCACCCAUGUUCCAUGGUUGAAGGAUAUGGCGACGGCGCGUGGGUACCAGAAGGUCAGGCAC” the “apparent Kd” value [1] was 26 nM and the “apparent Kd” value [2] was 19.6 nM.

In the case of “CGUCACCUAAAAGGAUAUCUACAAUACAGGAUUGCGUCUCACAUGAGGAUCACCCAUGUGUGUCCAGAGAAGGUUUCGGCACGU”, the “apparent Kd” value [3] is reported as 8.55 nM and the “apparent Kd” value [4] is reported as 8.34 nM.

In the case of “CGUUCCAGGGAGAAGGGCUACAAGAUCUUUCCAGCAGGAUAUCCCAACAUGAGGAUCACCCAUGUAGUCGUGUUAUUGGCUAUA”, the “apparent Kd” value [1] is reported as 243 nM and the “apparent Kd” value [2] is reported as 86.4 nM.

For “CUAACUCGUGUUAGGAUAUGGUAAGGGCUAGCCACCCAGAAGGAACAUGAGGAUCACCCAUGUCGACAGUCCCG”, the “apparent Kd” value [3] was 17.8 nM and the “apparent Kd” value [4] was 49.1 nM.

“CUAUCACAUGAGGAUCACCCAUGUAUGAUAAUCAUAGGAUAUAGUGCCAGCCAUAAUUUACUAGAAGGAUGUUUCU” was tested, and the “apparent Kd” value [1] was 11.7 nM and the “apparent Kd” value [2] was 10.1 nM.

With “CUCCCUCAGUCAGGAUAUGUGUCUUCCCAACAGGACAUGAGGAUCACCCAUGUCGCAAGCAUGGGACAGAAGGGACAUGGAGCC” the “apparent Kd” value [3] was 23.8 nM and the “apparent Kd” value [4] was 19.6 nM.

“CUCGCUAAAGUAGGAUAUACACAGACAUGAGGAUCACCCAUGUAACGAUGAACCCUUAUUAGAUGGUAGAAGGACUCAAGGCCG” was tested, and the “apparent Kd” value [3] was 13.1 nM.

“CUCUCGGCAGGAUAUCGGCAGAUAAACAUGAGGAUCACCCAUGUGUUCUUAAAAUUCCGUCGAGAAGGGCCGCGAU” was tested, and the “apparent Kd” value [3] was 4.68 nM and the “apparent Kd” value [4] was 5.16 nM.

With “CUGUUUACAUGAGCCCGUCAUAUAUACGAUACCAGUUAAAGAUGAAACCCUUGGCAGCGUAGGACAUGAGGAUCACCCAUGUGCC” the “apparent Kd” value (designed as: OFF switch for theophylline, no ligand) was 18.6 nM and the “apparent Kd” value (ligand present: theophylline, designed as: OFF switch for theophylline) was 33.1 nM.
